Results from ChEMBL document CHEMBL1134529, “4-Hydroxy-5,6-dihydropyrones as inhibitors of HIV protease: the effect of heterocyclic substituents at C-6 on antiviral potency and pharmacokinetic parameters” (J Med Chem, 2001).
Several values for one entry are separate records, joined by “and”; a condition that tells them apart may be missing. Equal values may be shown once.

What was measured:
[1] = Toxicity measured in CEM cells in the absence of virus.; type: cell-based; settings: human, CEM cells (CCRF-CEM); read-out: TC50 (the source's name)
[2] = test system: Human immunodeficiency virus 1; assay: Antiviral activity in HIV infected CEM cells as effective concentration at which 50% of the cells are protected from cytopathic effect.; type: functional, organism-based; settings: Human immunodeficiency virus 1, CCRF-CEM
Summary of the method: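 HIV-IIIB-infected human lymphocyte-derived CEM cells. EC50 is the drug concentration at which 50% of cells are protected from HIV cytopathic effects. Testing was done at Southern Research Institute.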

[3] = molecular target: Human immunodeficiency virus type 1 protease (Human immunodeficiency virus 1, UniProt Q72874); assay: HIV-1 protease inhibition.
Summary of the method: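 Affinity-purified HIV-1 protease (1.5 nM final) with 40 µM peptide substrate His-Lys-Ala-Arg-Val-Leu-(p-NO2-Phe)-Glu-Ala-Nle-Ser-NH2 and 1.0% DMSO. Buffer: 80 mM MES, 160 mM NaCl, 1.0 mM DTT, 1.0 mM EDTA, 0.1% PEG 8000, pH 6.2. Incubated 60 min at 37 °C, then quenched with TFA (2% final). Products separated by reverse-phase HPLC and read at 220 nm. Percent control derived from % conversion with vs without inhibitor; IC50 then determined.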

[4] = Compound was evaluated for pharmacokinetic parameter, Tmax; type: ADME, organism-based; settings: in vivo
[5] = Compound was evaluated for pharmacokinetic parameter, area under curve (AUC); type: ADME; set-up: unit not given here
[6] = Compound was evaluated for pharmacokinetic parameter, Cmax; type: ADME, organism-based; settings: in vivo
[7] = compound was evaluated for pharmacokinetic parameter, area under curve (AUC); type: ADME
Summary of the method: (§1)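 Species-dependent dosing. Mice: 25 mg/kg po in 20% 0.1 N NaOH/80% 0.5% methylcellulose; values from a pool of five mice; plasma levels by HPLC. Rats: 10 mg/kg po by capsule or pH 7.4-buffered solution; average of two animals. Dogs: 10 mg/kg in saline (sodium salt) or pH 10-buffered 0.1 NaOH (free acid).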

[8] = compound was evaluated for pharmacokinetic parameter, half life period (T1/2); type: ADME, organism-based; settings: in vivo; summary of the method: as §1
[9] = compound was evaluated for pharmacokinetic parameter, Tmax; type: ADME, organism-based; settings: in vivo; summary of the method: as §1
[10] = Compound was evaluated for pharmacokinetic parameter, Cmax in rat at 10 mg/kg po; settings: in vivo
[11] = Compound was evaluated for pharmacokinetic parameter, half life period (T1/2); type: ADME, organism-based; settings: in vivo
[12] = Bioavailability; type: ADME, organism-based; settings: eutheria, in vivo
Summary of the method: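 Dogs dosed at 10 mg/kg. Vehicle was either the sodium salt in normal saline or the free acid in 0.1 NaOH buffered to pH 10, depending on compound.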

[13] = Compound was evaluated for pharmacokinetic parameter, Cmax in rat at 25 mg/kg po; type: ADME, organism-based; set-up: dose 25 mg/kg, route oral; settings: in vivo

SMILES	EC50 [2]	IC50 [3]	CC50 [1]	also measured
Cc1cc(SC2=C(O)OC(CCc3ccsc3CO)(C(C)C)CC2=O)c(C(C)(C)C)cc1CO (stereo not given)	920 nM	14 nM	200000 nM	–
Cc1nc(CCC2(C(C)C)CC(=O)C(Sc3cc(C)c(CO)cc3C(C)(C)C)=C(O)O2)cs1 (stereo not given)	4500 nM	13 nM	210000 nM	–
Cc1cc(SC2=C(O)OC(CCc3nc4ccccc4s3)(C(C)C)CC2=O)c(C(C)(C)C)cc1CO (stereo not given)	1500 nM	1.4 nM	62000 nM	–
CC(=O)Nc1nc(CCC2(C(C)C)CC(=O)C(Sc3cc(C)c(CO)cc3C(C)(C)C)=C(O)O2)cs1 (stereo not given)	23000 nM	18 nM	210000 nM	–
Cc1cc(SC2=C(O)OC(CCC3CCCO3)(C(C)C)CC2=O)c(C(C)(C)C)cc1CO (stereo not given)	–	5 nM	–	–
Cc1cc(SC2=C(O)OC(CCc3cccnc3)(C(C)C)CC2=O)c(C(C)(C)C)cc1CO (stereo not given)	–	0.94 nM	–	Tmax [4]: 30 min
Cc1cc(SC2=C(O)OC(CCc3cnc(N)nc3)(C(C)C)CC2=O)c(C(C)(C)C)cc1CO (stereo not given)	5700 nM	–	> 200000 nM	–
Cc1cc(SC2=C(O)OC(CCc3cc[nH]n3)(C(C)C)CC2=O)c(C(C)(C)C)cc1CO (stereo not given)	5600 nM	0.28 nM	320000 nM	–
Cc1cc(SC2=C(O)OC(CCc3ncsc3C(C)C)(C(C)C)CC2=O)c(C(C)(C)C)cc1CO (stereo not given)	10000 nM	5.8 nM	52000 nM	–
Cc1cc(SC2=C(O)OC(CCc3cncnc3)(C(C)C)CC2=O)c(C(C)(C)C)cc1CO (stereo not given)	1200 nM	17 nM	> 200000 nM	–
Cc1cc(SC2=C(O)OC(CCc3ccc(N)cc3)(C(C)C)CC2=O)c(C(C)(C)C)cc1CO (racemic)	500 nM	0.43 nM	> 100000 nM	AUC [5]: 42; Cmax [6]: 23 µM; half-life [11]: 132 min; Tmax [4]: 30 min
Cc1cc(SC2=C(O)OC(CCc3scnc3C(C)C)(C(C)C)CC2=O)c(C(C)(C)C)cc1CO (stereo not given)	1200 nM	0.8 nM	102000 nM	–
Cc1cc(SC2=C(O)OC(CCc3ccoc3)(C(C)C)CC2=O)c(C(C)(C)C)cc1CO (stereo not given)	1000 nM	0.34 nM	199000 nM	AUC [5]: 241; Cmax [6]: 54.4 µM; half-life [11]: 336 min; Tmax [4]: 30 min
Cc1cc(SC2=C(O)OC(CCc3cccs3)(C(C)C)CC2=O)c(C(C)(C)C)cc1CO (stereo not given)	500 nM	0.35 nM	81000 nM	–
Cc1cc(SC2=C(O)OC(CCc3csc(C(C)C)n3)(C(C)C)CC2=O)c(C(C)(C)C)cc1CO (stereo not given)	23000 nM	1.6 nM	91000 nM	–
Cc1cc(SC2=C(O)OC(CCc3sccc3C)(C(C)C)CC2=O)c(C(C)(C)C)cc1CO (stereo not given)	280 nM	–	80000 nM	–
Cc1cc(SC2=C(O)OC(CCc3ncsc3C)(C(C)C)CC2=O)c(C(C)(C)C)cc1CO (stereo not given)	1800 nM	1.3 nM	208000 nM	–
Cc1cc(SC2=C(O)O[C@](CCc3ccc(N)cc3)(C(C)C)CC2=O)c(C(C)(C)C)cc1CO	–	0.11 nM	210000 nM	AUC [5]: 82; Cmax [6]: 26.5 µM; half-life [8]: 222 min; bioavailability [12]: 33%; Tmax [9]: 30 min; half-life [11]: 132 min; Tmax [4]: 30 min
Cc1cc(SC2=C(O)OC(CCc3cscc3C)(C(C)C)CC2=O)c(C(C)(C)C)cc1CO (stereo not given)	260 nM	0.41 nM	51000 nM	–
Cc1cc(SC2=C(O)OC(CCc3csc(CO)c3)(C(C)C)CC2=O)c(C(C)(C)C)cc1CO (stereo not given)	18000 nM	0.19 nM	210000 nM	–
Cc1cc(SC2=C(O)OC(CCc3cscn3)(C(C)C)CC2=O)c(C(C)(C)C)cc1CO (stereo not given)	2800 nM	1.3 nM	141000 nM	–
Cc1cc(SC2=C(O)O[C@](CCc3ccsc3)(C(C)C)CC2=O)c(C(C)(C)C)cc1CO	120 nM	0.13 nM	91000 nM	T1/2 [8]: 690 min and 324 min; bioavailability [12]: 88%; Cmax [13]: 14.7 µM; Tmax [9]: 30 min
Cc1cc(SC2=C(O)OC(CCc3ccc4[nH]ccc4c3)(C(C)C)CC2=O)c(C(C)(C)C)cc1CO (stereo not given)	680 nM	0.98 nM	46000 nM	–
Cc1cc(SC2=C(O)OC(CCc3ccco3)(C(C)C)CC2=O)c(C(C)(C)C)cc1CO (stereo not given)	750 nM	0.78 nM	190000 nM	–
O=c1cc(-c2ccccc2)oc(O)c1Sc1ccccc1	–	3000 nM	–	–
Cc1csc(CCC2(C(C)C)CC(=O)C(Sc3cc(C)c(CO)cc3C(C)(C)C)=C(O)O2)n1 (stereo not given)	800 nM	0.45 nM	171000 nM	–

Now from value to compound, other results behind:

EC50 [2]	IC50 [3]	SMILES	CC50 [1]	also measured
1900 nM	0.24 nM	Cc1cc(SC2=C(O)OC(CCc3cncs3)(C(C)C)CC2=O)c(C(C)(C)C)cc1CO (stereo not given)	229000 nM	–
370 nM	0.72 nM	Cc1cc(SC2=C(O)OC(CCc3c[nH]c4ccccc34)(C(C)C)CC2=O)c(C(C)(C)C)cc1CO (stereo not given)	46000 nM	–
1500 nM	1.2 nM	Cc1cc(SC2=C(O)OC(CCc3ccccn3)(C(C)C)CC2=O)c(C(C)(C)C)cc1CO (stereo not given)	249000 nM	–
33000 nM	14 nM	Cc1cc(SC2=C(O)OC(CCc3nc(C(C)C)cs3)(C(C)C)CC2=O)c(C(C)(C)C)cc1CO (stereo not given)	84000 nM	–
2500 nM	0.58 nM	Cc1cc(SC2=C(O)OC(CCc3ccc(CO)s3)(C(C)C)CC2=O)c(C(C)(C)C)cc1CO (stereo not given)	182000 nM	–
700 nM	0.57 nM	Cc1cc(SC2=C(O)OC(CCc3nccs3)(C(C)C)CC2=O)c(C(C)(C)C)cc1CO (stereo not given)	216000 nM	AUC [5]: 132; Cmax [6]: 33 µM; AUC [7]: 10000 ng·h/mL; half-life [8]: 732 min; Tmax [9]: 15 min; Cmax ([10]; read-out: Cmax): 2.7 µM; half-life [11]: 198 min; Tmax [4]: 30 min
3500 nM	0.95 nM	Cc1cc(SC2=C(O)OC(CCc3csc(N)n3)(C(C)C)CC2=O)c(C(C)(C)C)cc1CO (stereo not given)	> 200000 nM	–
300 nM	0.17 nM	Cc1cc(SC2=C(O)OC(CCc3ccsc3)(C(C)C)CC2=O)c(C(C)(C)C)cc1CO (stereo not given)	110000 nM	AUC [5]: 221; Cmax [6]: 39.6 µM; AUC [7]: 21 µg/h/mL; half-life [8]: 564 min; Tmax [9]: 30 min; Cmax [10]: 11.2 µM; half-life [11]: 210 min; Tmax [4]: 30 min
1900 nM	19 nM	Cc1cnc(CCC2(C(C)C)CC(=O)C(Sc3cc(C)c(CO)cc3C(C)(C)C)=C(O)O2)s1 (stereo not given)	210000 nM	–
1500 nM	1.5 nM	Cc1cc(SC2=C(O)OC(CCc3ccncc3)(C(C)C)CC2=O)c(C(C)(C)C)cc1CO (stereo not given)	296000 nM	–
14000 nM	11.5 nM	Cc1cc(SC2=C(O)O[C@@](CCc3ccsc3)(C(C)C)CC2=O)c(C(C)(C)C)cc1CO	95000 nM	–
89000 nM	70 nM	Cc1cc(SC2=C(O)OC(CCc3c[nH]cn3)(C(C)C)CC2=O)c(C(C)(C)C)cc1CO (stereo not given)	200000 nM	–
370 nM	–	Cc1cc(SC2=C(O)OC(CCc3scnc3C)(C(C)C)CC2=O)c(C(C)(C)C)cc1CO (stereo not given)	164000 nM	Tmax [9]: 15 min; Cmax [10]: 0.77 µM
